Measurements taken from ChEMBL document CHEMBL1275571, “Impact of self-assembly properties on antibacterial activity of short acyl-lysine oligomers” (Antimicrob Agents Chemother, 2008).
Converted amounts (≈) assume the structure as drawn. Non-standard residues stand in square brackets, D forms with d. Residues, ends and D or L forms follow the SMILES beside them. *: point of attachment. Palmitoyl = CCCCCCCCCCCCCCCC(=O)*; 12Ado = NCCCCCCCCCCCC(=O)O

Legend:
Lipid bilayer [1] = experiment: Apparent affinity to phospholipid membrane in cell-free system at low concentration range of 0.16 to 2.5 uM
Method in brief: (§1)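 Surface plasmon resonance on a POPC-POPG (3:1) small-unilamellar-vesicle bilayer on an L1 chip. Compound was in PBS pH 7.4 at the low series (0.16, 0.31, 0.62, 1.25, 2.5 μM), duplicate injections each. Affinity constants were calculated with a two-step binding model from the average of five duplicated binding curves.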

Staphylococcus aureus = experiment: Antimicrobial activity against Staphylococcus aureus ATCC 25923 by microdilution method; format: functional
Method in brief: (§2)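 Overnight LB cultures were diluted 10,000-fold and used at 2 × 105 to 4 × 10^5 CFU/ml (LB pH 7.4). They were mixed 1:1 with compound in twofold serial dilutions from 0 to 50 μΜ. Plates were incubated overnight at 37°C and read by OD620. The MIC is the concentration giving 100% inhibition. Values are from at least two independent assays run in duplicate.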

Pseudomonas aeruginosa = experiment: Antimicrobial activity against Pseudomonas aeruginosa ATCC 9027 by microdilution method; format: functional; method in brief: as §2
Escherichia coli = experiment: Antimicrobial activity against Escherichia coli ATCC 35218 by microdilution method; format: functional; method in brief: as §2
Lipid bilayer [2] = experiment: Adhesion affinity to phospholipid membrane in cell-free system at high concentration range of 3.1 to 50 uM
Method in brief: (§3)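 SPR on an L1 chip, with small unilamellar vesicles of POPC-POPG (3:1 molar ratio) as the bilayer. Compound was in PBS pH 7.4 and injected in the high series (3.1, 6.25, 12.5, 25, 50 μM), two injections per concentration. Association and dissociation curves were fitted to a two-step binding model. Constants come from five duplicated curves.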

Enterococcus faecalis = experiment: Antimicrobial activity against Enterococcus faecalis ATCC 29212 by microdilution method; format: functional; method in brief: as §2
Lipid bilayer [3] = experiment: Apparent affinity to phospholipid membrane in cell-free system at high concentration range of 3.1 to 50 uM; method in brief: as §3
[4] = Cytotoxicity against human RBC assessed as hemolysis; format: organism-based; conditions: human red blood cells (RBC), read-out: LC50 (the source's name)
Method in brief: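 Human red blood cells at 1% hematocrit incubated 3 h at 37°C with the compound in PBS (50 mM sodium phosphate, 150 mM NaCl, pH 7.4). Value is the concentration giving 50% hemolysis (LC50, μM). Values are rounded up to the nearest half unit, as means ± standard deviations of at least four independent experiments run in duplicate.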

Lipid bilayer [5] = experiment: Adhesion affinity to phospholipid membrane in cell-free system at low concentration range of 0.16 to 2.5 uM; method in brief: as §1

`CCCCCC/C=C\CCCCCCCC(=O)N[C@@H](CCCCN)C(=O)N[C@@H](CCCCN)C(=O)NCCCCCCCCCCCC(=O)N[C@@H](CCCCN)C(N)=O` gave a Kapp (Lipid bilayer [1]) of 1.7 ×10⁷ /M, an MBC (Staphylococcus aureus) of 6 µM (≈ 5.01 µg/mL) and an MIC (Staphylococcus aureus) of 3 µM (≈ 2.51 µg/mL). The MBC (Pseudomonas aeruginosa) was 50 µM (≈ 41.8 µg/mL), the MIC (Pseudomonas aeruginosa) was 12.5 µM (≈ 10.4 µg/mL) and the MBC (Escherichia coli) was 12.5 µM (≈ 10.4 µg/mL). For the same compound, the MIC (Escherichia coli) was 6 µM (≈ 5.01 µg/mL), the K (Lipid bilayer [2]) was 1.5 ×10⁶ /M and the MBC (Enterococcus faecalis) was 6 µM (≈ 5.01 µg/mL). For the same compound, the Kapp (Lipid bilayer [3]) was 4.5 ×10⁷ /M, the HC50 [4] was 8.5 µM and the K (Lipid bilayer [5]) was 2.1 ×10⁶ /M.
For `CCCCCCCCCCCCCCCC(=O)N[C@@H](CCCCN)C(=O)N[C@@H](CCCCN)C(=O)NCCCCCCCCCCCC(=O)N[C@@H](CCCCN)C(N)=O` (Palmitoyl-KK[12Ado]K-NH2), the Kapp (Lipid bilayer [1]) was 8.3 ×10⁷ /M, the MBC (Staphylococcus aureus) was > 25 µM and the MIC (Staphylococcus aureus) was 6 µM (≈ 5.02 µg/mL). For the same compound, the MBC (Pseudomonas aeruginosa) was > 50 µM, the MIC (Pseudomonas aeruginosa) was > 25 µM and the MBC (Escherichia coli) was > 50 µM. For the same compound, the MIC (Escherichia coli) was 25 µM (≈ 20.9 µg/mL), the K (Lipid bilayer [2]) was 4.3 ×10⁵ /M and the MBC (Enterococcus faecalis) was > 25 µM. It also gave a Kapp (Lipid bilayer [3]) of 4.3 ×10⁴ /M, an HC50 [4] of 15 µM and a K (Lipid bilayer [5]) of 2.2 ×10⁶ /M.
